According to ChEMBL document CHEMBL2346608, “New annelated thieno[2,3-e][1,2,3]triazolo[1,5-a]pyrimidines, with potent anticancer activity, designed through VLAK protocol” (2013):

Key:
Type in all cases: functional
[1] = tested on: SK-OV-3; assay: Antiproliferative activity against human SKOV3 cells after 48 hrs by sulforhodamine B assay; details: SK-OV-3, 48 h; for TGI: read-out: pTGI (converted)
Summary of the method: (§1)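 Cells grown in RPMI 1640 with 5% FBS and 2 mM L-glutamine, plated at 5000–40,000 cells/well and preincubated 24 h at 37 °C, 5% CO2. Five drug concentrations (10-fold or ½-log dilutions from DMSO stocks) applied for 48 h. TCA-fixed (final 10% adherent, 16% suspension), SRB-stained, A515 read. Growth versus time-zero and control wells gave GI50, TGI, LC50.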

[2] = tested on: OVCAR-8; assay: Antiproliferative activity against human OVCAR8 cells after 48 hrs by sulforhodamine B assay; details: OVCAR-8, 48 h; for TGI: read-out: pTGI (converted); summary of the method: as §1
[3] = tested on: OVCAR-3; assay: Antiproliferative activity against human OVCAR3 cells after 48 hrs by sulforhodamine B assay; details: OVCAR-3, 48 h; for TGI: read-out: pTGI (converted); summary of the method: as §1
[4] = tested on: NCI/ADR-RES; assay: Antiproliferative activity against human NCI/ADR-RES cells after 48 hrs by sulforhodamine B assay; details: for TGI: read-out: pTGI (converted); summary of the method: as §1
[5] = tested on: NCI-H522; assay: Antiproliferative activity against human NCI-H522 cells after 48 hrs by sulforhodamine B assay; details: NCI-H522, 48 h; for TGI: read-out: pTGI (converted); summary of the method: as §1
[6] = tested on: NCI-H460; assay: Antiproliferative activity against human NCI-H460 cells after 48 hrs by sulforhodamine B assay; details: NCI-H460, 48 h; for TGI: read-out: pTGI (converted); summary of the method: as §1
[7] = tested on: NCI-H23; assay: Antiproliferative activity against human NCI-H23 cells after 48 hrs by sulforhodamine B assay; details: NCI-H23, 48 h; for TGI: read-out: pTGI (converted); summary of the method: as §1
[8] = tested on: NCI-H226; assay: Antiproliferative activity against human NCI-H226 cells after 48 hrs by sulforhodamine B assay; details: NCI-H226, 48 h; for TGI: read-out: pTGI (converted); summary of the method: as §1
[9] = tested on: HOP-62; assay: Antiproliferative activity against human HOP62 cells after 48 hrs by sulforhodamine B assay; details: HOP-62, 48 h; for TGI: read-out: pTGI (converted); summary of the method: as §1
[10] = tested on: A549; assay: Antiproliferative activity against human A549 cells after 48 hrs by sulforhodamine B assay; details: A549, 48 h; for TGI: read-out: pTGI (converted); summary of the method: as §1
[11] = tested on: UACC-257; assay: Antiproliferative activity against human UACC257 cells after 48 hrs by sulforhodamine B assay; details: UACC-257, 48 h; for TGI: read-out: pTGI (converted)
Summary of the method: (§2)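 Cells in RPMI 1640 with 5% FBS and 2 mM L-glutamine were seeded at 5000–40,000/well according to doubling time and preincubated 24 h at 37 °C in 5% CO2. Time-zero plates were TCA-fixed when drug was added. Five 10-fold or ½-log dilutions from DMSO stocks were added for 48 h. After SRB staining, A515 was read and GI50 derived from [(Ti−Tz)/(C−Tz)]×100 = 50.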

[12] = tested on: SK-MEL-5; assay: Antiproliferative activity against human SK-MEL-5 cells after 48 hrs by sulforhodamine B assay; details: SK-MEL-5, 48 h; for TGI: read-out: pTGI (converted); summary of the method: as §1
[13] = tested on: Malme-3M; assay: Antiproliferative activity against human MALME-3M cells after 48 hrs by sulforhodamine B assay; details: for TGI: read-out: pTGI (converted); summary of the method: as §1
[14] = tested on: M14; assay: Antiproliferative activity against human M14 cells after 48 hrs by sulforhodamine B assay; details: M14, 48 h; for TGI: read-out: pTGI (converted); summary of the method: as §1
[15] = tested on: K562; assay: Antiproliferative activity against human K562 cells after 48 hrs by sulforhodamine B assay; details: K562, 48 h; for TGI: read-out: pTGI (converted); summary of the method: as §1
[16] = tested on: MOLT-4; assay: Antiproliferative activity against human MOLT4 cells after 48 hrs by sulforhodamine B assay; details: MOLT-4, 48 h; for TGI: read-out: pTGI (converted); summary of the method: as §1
[17] = tested on: SW-620; assay: Antiproliferative activity against human SW620 cells after 48 hrs by sulforhodamine B assay; details: SW-620, 48 h; for TGI: read-out: pTGI (converted); summary of the method: as §2
[18] = tested on: KM12; assay: Antiproliferative activity against human KM12 cells after 48 hrs by sulforhodamine B assay; details: KM12, 48 h; for TGI: read-out: pTGI (converted); summary of the method: as §1
[19] = tested on: COLO 205; assay: Antiproliferative activity against human COLO205 cells after 48 hrs by sulforhodamine B assay; details: COLO 205, 48 h; for TGI: read-out: pTGI (converted); summary of the method: as §1
[20] = tested on: SNB-75; assay: Antiproliferative activity against human SNB75 cells after 48 hrs by sulforhodamine B assay; details: SNB-75, 48 h; for TGI: read-out: pTGI (converted); summary of the method: as §2
[21] = tested on: SF-295; assay: Antiproliferative activity against human SF295 cells after 48 hrs by sulforhodamine B assay; details: SF-295, 48 h; for TGI: read-out: pTGI (converted); summary of the method: as §1
[22] = tested on: SF-268; assay: Antiproliferative activity against human SF268 cells after 48 hrs by sulforhodamine B assay; details: SF-268, 48 h; for TGI: read-out: pTGI (converted); summary of the method: as §1
[23] = tested on: MDA-MB-231; assay: Antiproliferative activity against human MDA-MB-231 cells after 48 hrs by sulforhodamine B assay; details: MDA-MB-231, 48 h; for TGI: read-out: pTGI (converted); summary of the method: as §1
[24] = tested on: TK-10; assay: Antiproliferative activity against human TK10 cells after 48 hrs by sulforhodamine B assay; details: TK-10, 48 h; for TGI: read-out: pTGI (converted); summary of the method: as §2
[25] = tested on: UO-31; assay: Antiproliferative activity against human UO31 cells after 48 hrs by sulforhodamine B assay; details: UO-31, 48 h; for TGI: read-out: pTGI (converted); summary of the method: as §2
[26] = tested on: SN12C; assay: Antiproliferative activity against human SN12C cells after 48 hrs by sulforhodamine B assay; details: for TGI: read-out: pTGI (converted); summary of the method: as §1
[27] = tested on: CAKI-1; assay: Antiproliferative activity against human CAKI-1 cells after 48 hrs by sulforhodamine B assay; details: CAKI-1, 48 h; for CC50: read-out: pLC50 (the source's name) (converted); for TGI: read-out: pTGI (converted); summary of the method: as §1
[28] = tested on: RXF 393; assay: Antiproliferative activity against human RXF393 cells after 48 hrs by sulforhodamine B assay; details: RXF 393, 48 h; for TGI: read-out: pTGI (converted); summary of the method: as §1
[29] = tested on: A498; assay: Antiproliferative activity against human A498 cells after 48 hrs by sulforhodamine B assay; details: A498, 48 h; for TGI: read-out: pTGI (converted); summary of the method: as §1

CN1CCN(CCCn2c(=O)c3sc4ncccc4c3n3nnc(-c4ccccc4)c23)CC1
GI50 [1]: 8.91 µM
LC50 [1]: 28.2 µM
TGI [1]: 15.8 µM
GI50 [2]: 7.76 µM
LC50 [2]: 30.2 µM
TGI [2]: 15.5 µM
GI50 [3]: 2.29 µM
LC50 [3]: 20.4 µM
TGI [3]: 7.59 µM
GI50 [4]: 7.24 µM
LC50 [4]: 28.2 µM
TGI [4]: 14.1 µM
GI50 [5]: 7.24 µM
LC50 [5]: 28.8 µM
TGI [5]: 14.5 µM
GI50 [6]: 6.92 µM
LC50 [6]: 26.9 µM
TGI [6]: 13.8 µM
GI50 [7]: 8.13 µM
LC50 [7]: 28.8 µM
TGI [7]: 15.5 µM
GI50 [8]: 7.41 µM
LC50 [8]: 31.6 µM
TGI [8]: 15.1 µM
GI50 [9]: 8.13 µM
LC50 [9]: 28.8 µM
TGI [9]: 15.5 µM
GI50 [10]: 6.76 µM
LC50 [10]: 28.2 µM
TGI [10]: 13.8 µM
GI50 [11]: 2.29 µM
LC50 [11]: 20.4 µM
TGI [11]: 7.59 µM
GI50 [12]: 7.24 µM
LC50 [12]: 26.3 µM
TGI [12]: 13.8 µM
GI50 [13]: 9.33 µM
LC50 [13]: 33.9 µM
TGI [13]: 17.8 µM
GI50 [14]: 2.14 µM
LC50 [14]: 20.9 µM
TGI [14]: 7.41 µM
GI50 [15]: 0.871 µM
LC50 (concentration killing 50% of cells) [15]: 4.79 µM
TGI [15]: 2.04 µM
GI50 [16]: 1.55 µM
LC50 [16]: 21.4 µM
TGI [16]: 4.9 µM
GI50 [17]: 5.37 µM
LC50 [17]: 24.5 µM
TGI [17]: 11.5 µM
GI50 [18]: 4.27 µM
LC50 [18]: 24.5 µM
TGI [18]: 10.7 µM
GI50 [19]: 7.41 µM
LC50 [19]: 28.8 µM
TGI [19]: 14.5 µM
GI50 [20]: 6.76 µM
LC50 (concentration killing 50% of starting cells) [20]: 25.7 µM
TGI [20]: 13.2 µM
GI50 [21]: 5.62 µM
LC50 [21]: 26.9 µM
TGI [21]: 12.3 µM
GI50 [22]: 6.46 µM
LC50 [22]: 26.9 µM
TGI [22]: 13.2 µM
GI50 [23]: 6.92 µM
LC50 [23]: 26.9 µM
TGI [23]: 13.5 µM
GI50 [24]: 6.92 µM
LC50 [24]: 26.9 µM
TGI [24]: 13.5 µM
GI50 [25]: 5.13 µM
LC50 [25]: 28.2 µM
TGI [25]: 12 µM
GI50 [26]: 7.24 µM
LC50 [26]: 28.2 µM
TGI [26]: 14.1 µM
GI50 [27]: 6.17 µM
CC50 [27]: 27.5 µM
TGI [27]: 12.9 µM
GI50 [28]: 6.31 µM
LC50 [28]: 28.2 µM
TGI [28]: 13.5 µM
GI50 [29]: 0.158 µM
LC50 [29]: 21.9 µM
TGI [29]: 9.33 µM

O=C(CCCn1c(=O)c2sc3ncccc3c2n2nnc(-c3ccccc3)c12)NCCc1c[nH]cn1
GI50 [1]: 14.5 µM
LC50 [1]: 53.7 µM
TGI [1]: 27.5 µM
GI50 [2]: 0.0955 µM
LC50 [2]: 67.6 µM
TGI [2]: 17.4 µM
GI50 [3]: 11 µM
LC50 [3]: 50.1 µM
TGI [3]: 23.4 µM
GI50 [4]: 33.9 µM
LC50 [4]: > 100 µM
TGI [4]: > 100 µM
GI50 [5]: 2.95 µM
LC50 [5]: 60.3 µM
TGI [5]: 22.9 µM
GI50 [6]: 3.63 µM
LC50 [6]: 42.7 µM
TGI [6]: 13.2 µM
GI50 [7]: 14.5 µM
LC50 [7]: 70.8 µM
TGI [7]: 32.4 µM
GI50 [8]: 11.7 µM
LC50 [8]: 74.1 µM
TGI [8]: 29.5 µM
GI50 [9]: 16.6 µM
LC50 [9]: 61.7 µM
TGI [9]: 31.6 µM
GI50 [10]: 8.71 µM
LC50 [10]: > 100 µM
TGI [10]: 34.7 µM
GI50 [11]: 18.2 µM
LC50 [11]: 69.2 µM
TGI [11]: 35.5 µM
GI50 [12]: 16.2 µM
LC50 [12]: > 100 µM
TGI [12]: > 100 µM
GI50 [13]: 18.2 µM
LC50 [13]: 75.9 µM
TGI [13]: 37.2 µM
GI50 [14]: 3.47 µM
LC50 [14]: 50.1 µM
TGI [14]: 19.5 µM
GI50 [15]: 0.309 µM
LC50 (concentration killing 50% of cells) [15]: > 100 µM
TGI [15]: 15.5 µM
GI50 [16]: 2.24 µM
LC50 [16]: > 100 µM
TGI [16]: 24 µM
GI50 [17]: 0.331 µM
LC50 [17]: 61.7 µM
TGI [17]: 14.5 µM
GI50 [18]: 1.91 µM
LC50 [18]: 83.2 µM
TGI [18]: 24 µM
GI50 [19]: 6.31 µM
LC50 [19]: 58.9 µM
TGI [19]: 23.4 µM
GI50 [20]: 15.1 µM
LC50 (concentration killing 50% of starting cells) [20]: 55 µM
TGI [20]: 28.8 µM
GI50 [21]: 1.74 µM
LC50 [21]: 53.7 µM
TGI [21]: 16.2 µM
GI50 [22]: 11.7 µM
LC50 [22]: 72.4 µM
TGI [22]: 28.8 µM
GI50 [23]: 17.8 µM
LC50 [23]: 67.6 µM
TGI [23]: 34.7 µM
GI50 [24]: 13.5 µM
LC50 [24]: 57.5 µM
TGI [24]: 28.2 µM
GI50 [25]: 11.7 µM
LC50 [25]: 60.3 µM
TGI [25]: 26.9 µM
GI50 [26]: 0.331 µM
LC50 [26]: 41.7 µM
TGI [26]: 13.5 µM
GI50 [27]: 2.88 µM
CC50 [27]: 72.4 µM
TGI [27]: 14.5 µM
GI50 [28]: 14.8 µM
LC50 [28]: 77.6 µM
TGI [28]: 33.9 µM
GI50 [29]: 6.76 µM
LC50 [29]: 53.7 µM
TGI [29]: 22.4 µM
